Laboratory results taken from ChEMBL document CHEMBL3045217, “Factors affecting the synergy of thiabendazole, sodium bicarbonate, and heat to control postharvest green mold of citrus fruit” (J Agric Food Chem, 2008).

Key:
Penicillium digitatum [1] = experiment: Fungicidal activity against Penicillium digitatum infected Valenica oranges assessed as fruit weight loss at 600 mg/L treated for 1 min at 20 degC postharvest at 20 hr after fungal conidial inoculation measured after 14 days of storage at 17 degC (water Rvb = 5.62%); assay type: functional
Penicillium digitatum [2] = experiment: Fungicidal activity against Penicillium digitatum infected Valenica oranges assessed as fruit weight loss at 600 mg/L treated for 1 min at 20 degC postharvest at 20 hr after fungal conidial inoculation measured after 21 days of storage at 17 degC in presence of 0.5% SBC (water Rvb = 10.79%); assay type: functional
Fruit [3] = experiment: Total drug residues in Citrus sinensis cvs. Salustiana (Salustiana oranges) fruit at 600 mg/L treated for 1 min at 20 degC postharvest measured after overnight incubation at 17 degC by GC analysis; assay type: ADME
How it was run: (§1)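 'Salustiana' oranges were water-washed, dried, dipped, then dried overnight at 17 °C in the dark. Unextracted fruit were used for total residues. Peel from five oranges was frozen at -18 °C. 5 g homogenized peel was extracted with 10 mL ethyl acetate/hexane (1/1) plus 2 g NaCl, shaken 30 min, then 1 mL of organic layer was dried under N2, redissolved in acetone, and run by GC without cleanup. Results are on a whole-fruit basis.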

Fruit [4] = experiment: Drug residues in Citrus sinensis cvs. Valencia late (Valencia oranges) at 600 mg/L treated for 1 min at 20 degC postharvest measured after 10 days of storage at 17 degC by GC analysis; assay type: ADME
How it was run: (§2)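 'Valencia' oranges were dipped 1 min in TBZ at 600 mg/L (20 °C, ±0.5, 1 or 2% wt/vol SBC), 400 mg/L (40 °C, ±SBC) or 200 mg/L (50 °C, alone), then air-dried. They were sampled at 0, 10 and 20 days at 17 °C. Peel of five fruit was frozen, and 5 g of homogenate was extracted with ethyl acetate/hexane (1/1) plus NaCl. The extract was dried under N2, taken up in acetone and analysed by GC. Results are mg/kg on a whole-fruit basis.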

Penicillium digitatum [5] = experiment: Fungicidal activity against TBZ-resistant Penicillium digitatum infected Valencia oranges assessed as postharvest green mold incidence at 400 mg/L treated for 1 min at 40 degC at 20 hr after fungal conidial inoculation measured after 7 days of storage at 20 degC (water Rvb = 90.0%); assay type: functional
Penicillium digitatum [6] = experiment: Fungicidal activity against TBZ-resistant Penicillium digitatum infected Valencia oranges assessed as postharvest green mold incidence at 600 mg/L treated for 1 min at 20 degC at 20 hr after fungal conidial inoculation measured after 7 days of storage at 20 degC (water Rvb = 96.7%); assay type: functional
Cuticular wax = experiment: Drug residues in Citrus sinensis cvs. Salustiana (Salustiana oranges) cuticular wax at 600 mg/L treated for 1 min at 20 degC postharvest measured after overnight incubation at 17 degC in presence of 2% SBC by GC analysis; assay type: ADME
How it was run: (§3)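 'Salustiana' oranges were washed with water and air-dried. They were dipped 1 or 3 min in TBZ 600 mg/L at 20 or 50 °C, or 1 min in TBZ 600 mg/L plus 2% SBC at 20 °C, then dried overnight at 17 °C in the dark. Surface residue was taken by water extraction and wax residue by chloroform extraction. Inner residue was measured in fruit after both extractions. Extracts were dried under N2, taken up in acetone and analysed by GC. Values are mg/kg on a whole-fruit basis.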

Fruit surface = experiment: Drug residues on Citrus sinensis cvs. Salustiana (Salustiana oranges) fruit surface at 600 mg/L treated for 1 min at 20 degC postharvest measured after overnight incubation at 17 degC by GC analysis; assay type: ADME; how it was run: as §3
Penicillium digitatum [7] = experiment: Fungicidal activity against TBZ-resistant Penicillium digitatum infected Nova mandarins assessed as postharvest green mold incidence at 400 mg/L treated for 1 min at 40 degC at 20 hr after fungal conidial inoculation measured after 5 days of storage at 20 degC (water Rvb = 96.7%); assay type: functional
Fruit [8] = experiment: Drug residues in Citrus sinensis cvs. Valencia late (Valencia oranges) at 600 mg/L treated for 1 min at 20 degC postharvest measured after 20 days of storage at 17 degC in presence of 2% SBC by GC analysis; assay type: ADME; how it was run: as §2
Fruit [9] = experiment: Drug residues in Citrus sinensis cvs. Valencia late (Valencia oranges) at 200 mg/L treated for 1 min at 50 degC postharvest measured after 10 days of storage at 17 degC by GC analysis; assay type: ADME; how it was run: as §2
Penicillium digitatum [10] = experiment: Fungicidal activity against TBZ-sensitive Penicillium digitatum infected Nova mandarins assessed as postharvest green mold incidence at 200 mg/L treated for 1 min at 50 degC at 20 hr after fungal conidial inoculation measured after 5 days of storage at 20 degC (water Rvb = 98.3%); assay type: functional
How it was run: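 Fruit were surface-disinfected in 1 g/L hypochlorite for 30 s, rinsed, dried, then wounded twice equatorially (2 mm × 2 mm rod). Inoculation was a 1 min dip in P. digitatum conidia, 1 × 10^5 conidia/mL final. Fruit were held 20 h at 20 °C and 90% RH, dipped 1 min (SBC wt/vol), and air-dried. Storage was 20 °C, 90% RH. Decay incidence (% fruit with lesions) was scored at 5 d for mandarins and 7 d for oranges. Three replicates of 40 fruit were used; arcsin-transformed data were compared by LSD, p ≤ 0.05.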

Fruit [11] = experiment: Drug residues in Citrus sinensis cvs. Valencia late (Valencia oranges) at 600 mg/L treated for 1 min at 20 degC postharvest measured immediately post-drug treatment in presence of 0.5% SBC by GC analysis; assay type: ADME; how it was run: as §2
Penicillium digitatum [12] = experiment: Fungicidal activity against Penicillium digitatum infected Valenica oranges assessed as fruit weight loss at 600 mg/L treated for 1 min at 20 degC postharvest at 20 hr after fungal conidial inoculation measured after 14 days of storage at 17 degC in presence of 2% SBC (water Rvb = 8.02%); assay type: functional
Fruit [13] = experiment: Drug residues in Citrus sinensis cvs. Valencia late (Valencia oranges) at 400 mg/L treated for 1 min at 40 degC postharvest measured after 10 days of storage at 17 degC in presence of 0.5% SBC by GC analysis; assay type: ADME; how it was run: as §2
Fruit [14] = experiment: Drug residues in Citrus sinensis cvs. Valencia late (Valencia oranges) at 600 mg/L treated for 1 min at 20 degC postharvest measured immediately post-drug treatment by GC analysis; assay type: ADME; how it was run: as §2
Fruit [15] = experiment: Drug residues in Citrus sinensis cvs. Valencia late (Valencia oranges) at 400 mg/L treated for 1 min at 40 degC postharvest measured after 20 days of storage at 17 degC in presence of 1% SBC by GC analysis; assay type: ADME; how it was run: as §2
Penicillium digitatum [16] = experiment: Fungicidal activity against Penicillium digitatum infected Valenica oranges assessed as fruit weight loss at 200 mg/L treated for 1 min at 50 degC postharvest at 20 hr after fungal conidial inoculation measured after 21 days of storage at 17 degC (water Rvb = 8.83%); assay type: functional
Fruit [17] = experiment: Total drug residues in Citrus sinensis cvs. Salustiana (Salustiana oranges) fruit at 600 mg/L treated for 3 min at 50 degC postharvest measured after overnight incubation at 17 degC by GC analysis; assay type: ADME; settings: 0.05 h; how it was run: as §1
Fruit [18] = experiment: Drug residues in Citrus sinensis cvs. Valencia late (Valencia oranges) at 400 mg/L treated for 1 min at 40 degC postharvest measured after 20 days of storage at 17 degC in presence of 2% SBC by GC analysis; assay type: ADME; how it was run: as §2

**Q.** For c1ccc2[nH]c(-c3cscn3)nc2c1 [THIABENDAZOLE], which Activity (Penicillium digitatum [1]) is on record?
**A.** The Activity was 6.33%.

**Q.** What about the Activity (Penicillium digitatum [2]) of the same compound?
**A.** Its Activity is 11.84%.

**Q.** What about the Drug uptake (Fruit [3]) of the same compound?
**A.** The Drug uptake was 1.04 mg/kg.

**Q.** What about the Drug uptake (Fruit [4]) of the same compound?
**A.** Its Drug uptake is 1.57 mg/kg.

**Q.** And the Activity (Penicillium digitatum [5])?
**A.** The Activity was 55.8%.

**Q.** What about the Activity (Penicillium digitatum [6]) of the same compound?
**A.** Its Activity is 78.3%.

**Q.** And the Drug uptake (Cuticular wax)?
**A.** The Drug uptake was 0.46 mg/kg.

**Q.** And the Drug uptake (Fruit surface)?
**A.** Its Drug uptake is 0.68 mg/kg.

**Q.** And the Activity (Penicillium digitatum [7])?
**A.** The Activity was 88.3%.

**Q.** What about the Drug uptake (Fruit [8]) of the same compound?
**A.** The Drug uptake was 1.38 mg/kg.

**Q.** What about the Drug uptake (Fruit [9]) of the same compound?
**A.** Its Drug uptake is 0.43 mg/kg.

**Q.** What about the Activity (Penicillium digitatum [10]) of the same compound?
**A.** Its Activity is 3.3%.

**Q.** What about the Drug uptake (Fruit [11]) of the same compound?
**A.** Its Drug uptake is 1.25 mg/kg.

**Q.** What about the Activity (Penicillium digitatum [12]) of the same compound?
**A.** Its Activity is 9.38%.

**Q.** And the Drug uptake (Fruit [13])?
**A.** The Drug uptake was 0.76 mg/kg.

**Q.** And the Drug uptake (Fruit [14])?
**A.** The Drug uptake was 1.59 mg/kg.

**Q.** What about the Drug uptake (Fruit [15]) of the same compound?
**A.** Its Drug uptake is 0.71 mg/kg.

**Q.** And the Activity (Penicillium digitatum [16])?
**A.** Its Activity is 8.54%.

**Q.** And the Drug uptake (Fruit [17])?
**A.** The Drug uptake was 1.6 mg/kg.

**Q.** And the Drug uptake (Fruit [18])?
**A.** The Drug uptake was 0.58 mg/kg.
